For assay [1], the target named is T1, Botulinum neurotoxin type E (Clostridium botulinum) (UniProt Q00496).
T1 sequence (whole entry): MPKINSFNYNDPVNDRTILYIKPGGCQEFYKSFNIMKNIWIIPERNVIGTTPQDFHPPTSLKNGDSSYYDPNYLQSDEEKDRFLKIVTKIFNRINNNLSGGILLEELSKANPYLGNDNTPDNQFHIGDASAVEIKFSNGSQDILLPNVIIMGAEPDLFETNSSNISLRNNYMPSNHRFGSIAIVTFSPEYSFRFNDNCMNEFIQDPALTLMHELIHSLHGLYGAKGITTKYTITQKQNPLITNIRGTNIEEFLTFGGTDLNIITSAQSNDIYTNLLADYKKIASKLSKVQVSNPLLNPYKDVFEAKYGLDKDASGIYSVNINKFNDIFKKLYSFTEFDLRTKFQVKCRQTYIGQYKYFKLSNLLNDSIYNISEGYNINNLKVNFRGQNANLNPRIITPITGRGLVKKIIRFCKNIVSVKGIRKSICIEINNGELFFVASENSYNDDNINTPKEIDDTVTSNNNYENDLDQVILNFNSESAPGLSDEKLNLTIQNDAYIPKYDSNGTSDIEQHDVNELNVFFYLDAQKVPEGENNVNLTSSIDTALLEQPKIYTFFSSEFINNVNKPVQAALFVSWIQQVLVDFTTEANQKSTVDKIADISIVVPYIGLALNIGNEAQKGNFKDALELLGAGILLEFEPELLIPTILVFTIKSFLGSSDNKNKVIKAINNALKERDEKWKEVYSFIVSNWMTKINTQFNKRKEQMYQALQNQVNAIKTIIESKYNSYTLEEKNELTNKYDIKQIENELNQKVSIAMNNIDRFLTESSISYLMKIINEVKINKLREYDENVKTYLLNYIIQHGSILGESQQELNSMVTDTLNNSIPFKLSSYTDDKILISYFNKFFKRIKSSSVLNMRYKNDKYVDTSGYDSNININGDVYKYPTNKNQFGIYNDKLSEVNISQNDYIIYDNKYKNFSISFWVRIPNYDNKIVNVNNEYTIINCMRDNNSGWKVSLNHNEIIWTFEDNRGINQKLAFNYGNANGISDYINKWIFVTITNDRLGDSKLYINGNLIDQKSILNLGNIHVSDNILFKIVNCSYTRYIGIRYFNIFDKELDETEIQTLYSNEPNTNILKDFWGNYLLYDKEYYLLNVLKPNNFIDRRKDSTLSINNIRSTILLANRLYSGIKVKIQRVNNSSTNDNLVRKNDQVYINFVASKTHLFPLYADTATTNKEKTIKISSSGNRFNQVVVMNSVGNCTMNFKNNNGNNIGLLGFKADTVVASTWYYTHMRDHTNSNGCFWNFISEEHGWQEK
The assay can be described thus: (§1) Inhibition of Clostridium botulinum BoNT/E light chain using GFP-tagged VAMP2/SNAP-25 (Ala128 to Gly206 residues) as substrate after 15 mins by GFP based micro plate reader method. In outline: (§2)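 Recombinant BoNT/E light chain (25 nM) in 20 mM Hepes pH 7.4 with 2 mM DTT, preincubated 15 min with compound, then added to streptavidin plates carrying an immobilised biotinylated AviTag–VAMP2/SNAP-25–GFP substrate. GFP release was followed at 37°C (ex 460/em 506 nm). Triplicates over a range of concentrations; IC50 came from a sigmoid fit with Hill slope fixed at 1. The ratio uses the reference inhibitor run under the same conditions.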

Assay [2] has as its target T1, Botulinum neurotoxin type E (Clostridium botulinum). The assay can be described thus: Inhibition of Clostridium botulinum BoNT/E light chain-mediated SNAP-25 cleavage assessed as reduction in residual activity using SNAP-Etide as substrate at 100 uM after 15 mins by micro plate reader method. In outline: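 Compound was preincubated 15 min with 2.5 nM BoNT/E light chain in 20 mM Hepes pH 7.4 with 2 mM DTT (final DMSO ≤1%). Reaction was started with 10 µM SNAP-Etide at 37°C and read as fluorescence (ex 320/em 420 nm). Percent inhibition = [1 − (test initial velocity ÷ mean initial velocity of two DMSO controls)] × 100.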

The target in assay [3] is T2, Botulinum neurotoxin type E (Clostridium botulinum, UniProt Q00496).
T2 sequence (Q00496 whole entry): T1 sequence (whole entry)
Described as §1. Put shortly:
as §2

For assay [4], the target named is T1, Botulinum neurotoxin type E (Clostridium botulinum). The assay can be described thus: Inhibition of Clostridium botulinum BoNT/E light chain using GFP-tagged VAMP2/SNAP-25 (Ala128 to Gly206 residues) as substrate at 12.5 uM after 15 mins by GFP based micro plate reader method. In outline:
(§3)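 Immobilised biotinylated AviTag–VAMP2/SNAP-25(Ala128–Gly206)–GFP substrate on streptavidin plates. BoNT/E light chain (25 nM) in 20 mM Hepes pH 7.4 with 2 mM DTT was preincubated 15 min with compound before addition to the wells. Liberated GFP was read at 37°C (ex 460/em 506 nm). Percent inhibition at a single concentration, run in triplicate.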

For assay [5] the target is unchanged. Nature of the assay: Inhibition of Clostridium botulinum BoNT/E light chain using GFP-tagged VAMP2/SNAP-25 (Ala128 to Gly206 residues) as substrate at 100 uM after 15 mins by GFP based micro plate reader method. Put shortly:
as §3

For assay [6] the target is unchanged. Nature of the assay: Potency index, ratio of IC50 for NSC-77053 to IC50 for test compound for inhibition of Clostridium botulinum BoNT/E light chain using GFP-tagged VAMP2/SNAP-25 (Ala128 to Gly206 residues) as substrate after 15 mins by GFP based micro plate reader method. Put shortly:
as §2

The target is the same in assay [7]. The assay can be described thus: Inhibition of Clostridium botulinum BoNT/E light chain using GFP-tagged VAMP2/SNAP-25 (Ala128 to Gly206 residues) as substrate at 25 uM after 15 mins by GFP based micro plate reader method. Put shortly: as §3
For assay [8], the target named is T3, Botulinum neurotoxin type A (Clostridium botulinum, UniProt P0DPI0). The assay can be described thus: Inhibition of protease activity of Clostridium botulinum BoNT/A using SNAP-25 as substrate by FRET analysis.
T3 sequence (P0DPI0 2-448 limits assumed): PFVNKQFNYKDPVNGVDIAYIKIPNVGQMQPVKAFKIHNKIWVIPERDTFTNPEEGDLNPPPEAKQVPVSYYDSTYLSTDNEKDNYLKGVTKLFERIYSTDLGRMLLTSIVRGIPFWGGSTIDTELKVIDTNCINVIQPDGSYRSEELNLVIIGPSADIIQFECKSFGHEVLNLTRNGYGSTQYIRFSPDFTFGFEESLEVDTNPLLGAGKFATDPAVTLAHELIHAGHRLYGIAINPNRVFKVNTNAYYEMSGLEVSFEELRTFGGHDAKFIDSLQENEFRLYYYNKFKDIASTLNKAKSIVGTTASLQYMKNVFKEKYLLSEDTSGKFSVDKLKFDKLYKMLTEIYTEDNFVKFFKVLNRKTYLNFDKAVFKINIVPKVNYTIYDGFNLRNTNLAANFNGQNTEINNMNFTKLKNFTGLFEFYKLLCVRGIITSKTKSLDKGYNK
In assay [9] the target is T3, Botulinum neurotoxin type A. The assay can be described thus: Inhibition of protease activity of Clostridium botulinum BoNT/A using N(K)-acetyl)-SNKTRIDEANQRATKML-carboxamide as substrate.
Assay [10] has the same target. The assay can be described thus: Inhibition of Clostridium botulinum BoNT/A light chain.

Active and inactive are the calls of the source. The calls are words filed in the database; no cut-off is given here. Square brackets hold non-standard residues; d marks the D form. Peptide text beside a SMILES is read from it. * marks the point of attachment. ξ: configuration not given here. Dnp = O=[N+]([O-])c1ccc(*)c([N+](=O)[O-])c1; ξDab = NCCC(N)C(=O)O

For orientation: inhibition means the percentage by which the read-out fell short of the control. By IC50 is commonly meant the concentration needed to halve the response being measured. Lower therefore signals greater potency. As usually defined, the Ki is a measure of affinity in units of concentration, obtained from inhibition or displacement. The low end stands for higher affinity, the high end for lower affinity.

For the compound `Cc1cc(C)cc(N(CC(=O)Nc2ccc(C(F)(F)F)cc2)S(=O)(=O)c2c(C)nc(O)nc2O)c1`, the inhibition entry in assay [1] is “inactive”. In assay [2], the inhibition was 42%. Take `CC(=O)N/C(=C\c1c[nH]c2ccccc12)C(=O)N[C@@H](Cc1c[nH]c2ccccc12)C(=O)O` (stereo in doubt): the inhibition entry in assay [1] was “inactive”. The inhibition in [2] came out at 52%. In turn, `Cc1cccc(NC(=O)[C@@H](CC(C)C)NS(=O)(=O)c2ccc3oc(=O)n(C)c3c2)c1C` had an IC50 in [3] of 14.2 µM. The inhibition in assay [4] worked out at 46.5%; in assay [5], 84%; in assay [7] it was 58%; in assay [2], 71%. Also, the Ratio IC50 in [6] was determined as 3. Regarding `O=C(/C=C/c1ccc(Cl)cc1)NO`, inhibition in assay [8] was half-maximal at 15 µM (IC50). In the case of `CC(=O)c1cccc(NC(=O)CSc2nnc(SCC(=O)Nc3cccc(C(C)=O)c3)s2)c1`, the inhibition entry in assay [1] was “inactive”. In assay [2], the inhibition came to 31%. Take `COc1ccc(N(CC(=O)Nc2ccc(F)c(Cl)c2)S(=O)(=O)c2c(C)[nH]c(=O)[nH]c2=O)cc1`: in [1], the inhibition result was “inactive”. Besides, the inhibition in assay [2] was 41%. The compound H-CRATKML-OH had a Ki in assay [9] of 2 µM. Turning to `CCOc1ccc(NC(=O)CSc2nccn2-c2cccc(C(=O)Nc3ccccc3)c2)cc1`, in assay [1], the inhibition entry is “inactive”. In addition, in assay [2], the inhibition amounted to 40%. Take `Cc1ccc(NC(=O)N2CC(=O)N(CC(=O)NC[C@H]3CCCO3)c3ccccc32)cc1`: the inhibition entry in assay [1] is “inactive”. Besides, in [2], the inhibition is 33%. For the compound `CCOc1ccc(OCC)c(NC(=O)CSc2cc(N3CCC(C(=O)NC4CC4)CC3)ncn2)c1`, the inhibition entry in assay [1] is “inactive”. In addition, the inhibition in assay [2] turned out to be 25%.

For the compound `COc1ccc(CNC(=O)C(=O)N[C@@H](C)[C@H](c2cccs2)N2CCN(Cc3ccccc3)CC2)cc1`, in [1], the inhibition result was “inactive”. For the same compound, in assay [2], the inhibition amounted to 47%. `Cc1cccc(NC(=O)[C@H](CC(C)C)NS(=O)(=O)c2ccc3oc(=O)n(C)c3c2)c1C`: the inhibition in assay [4] worked out at 52%; in assay [5], 77.5%; in assay [7] it was 62.5%. On to `CC[C@H](C)[C@H](NS(=O)(=O)c1ccc2oc(=O)n(C)c2c1)C(=O)Nc1cccc(C)c1C`, for which it took 16 µM to reach half-maximal inhibition in [3] (IC50). This lies in the double-digit micromolar range.

Take `CSCC[C@H](NC(=O)C(CCN)NC(=O)[C@@H](NC(=O)[C@H](Cc1c[nH]c2ccccc12)NC(=O)[C@H](CCCNC(=N)N)NC(=O)C(N)CCNc1ccc([N+](=O)[O-])cc1[N+](=O)[O-])[C@@H](C)O)C(=O)N[C@@H](CC(C)C)C(=O)O` (stereo partly specified) (H-[ξDab](Dnp)RWT[ξDab]ML-OH): in assay [9], the Ki was 0.041 µM. This lies in the double-digit nanomolar range. Consider `O=C(O)c1ccccc1C(=O)c1ccc2c(c1)Cc1ccccc1-2`, for which half-maximal inhibition in assay [3] (IC50) required 48.5 µM. Consider `N=C(N)NCCC[C@H](NC(=O)[C@@H](N)CCCNC(=N)N)C(=O)NCC(=O)N[C@@H](Cc1ccccc1)C(=O)O` (H-RRGF-OH), for which, in [10], the IC50 was 0.9 µM.

The values above are taken from ChEMBL document CHEMBL4431362, “Identification of small molecule inhibitors of botulinum neurotoxin serotype E via footprint similarity” (Bioorg Med Chem, 2016).
